# Measured values from different studies.
# Protocols differ between the studies behind these lines.
SMILES,tested on,test,test system,conditions,endpoint,value
Cc1ccc(-c2nn(-c3ccccc3)cc2C=Nc2c(N)nc(S)nc2O)cc1,CCRF-CEM,cell growth or viability,,48 h,CC50,< 20 µM
CCCNc1c2c([nH]c(=O)c1C(=O)OCC)CCC2,Human immunodeficiency virus 1,"viral replication, inhibitor",IIIB,72 h,EC50,30.6 µM
Cc1nc(Nc2ncc(C(=O)Nc3c(C)cccc3Cl)s2)cc(N2CC[C@H](O)C2)n1,SU-DHL-5,"cell growth or viability, ATP luminescence",,"10 µM, 72 h",inhibition,98%
[NH2][Pt]([NH2])([Cl])[Cl],HCC4006,"cell growth or viability, MTT",,48 h,IC50,182 µM
CCOC(=O)c1c(N(CC)CC)c2c([nH]c1=O)CCC2,Human immunodeficiency virus 1,"viral replication, inhibitor",IIIB,72 h,EC50,79.3 µM
CC(=O)ON=C1C=CC(=C(C#N)c2ccccc2)C=C1,HDF-1,"cell growth or viability, MTT",,48 h,IC50,24.9 µg/mL
CC(C)(C#Cc1ccc(-c2ccc(Cl)c3c(NS(C)(=O)=O)nn(CC(F)(F)F)c23)c([C@H](CC2CCCC2)NC(=O)Cn2nc(C(F)(F)F)c3c2C(F)(F)[C@@H]2C[C@H]32)n1)S(C)(=O)=O,Human immunodeficiency virus 1,"viral replication, inhibitor",,,EC50,7.3e-05 µM
NNC(=O)c1ccncc1,Mycobacterium marinum,microbial growth,,,MIC90,40 µM
O=c1[nH]ncc(NN=Cc2cn(-c3ccccc3)nc2-c2cc3ccccc3oc2=O)c1Cl,CCRF-CEM,cell growth or viability,,48 h,CC50,36.2 µM
CC(C)(C#Cc1ccc(-c2ccc(Cl)c3c(NS(C)(=O)=O)nn(CC(F)(F)F)c23)c([C@@H](CC2CC2)NC(=O)Cn2nc(C(F)(F)F)c3c2C(F)(F)[C@@H]2C[C@H]32)n1)S(C)(=O)=O,Human immunodeficiency virus 1,"viral replication, inhibitor",,,EC50,0.0038 µM
CCOC(=O)c1c(NCCCCN)c2c([nH]c1=O)CCC2,Human immunodeficiency virus 1,"viral replication, inhibitor",IIIB,72 h,EC50,> 100 µM
CC(C)(C#Cc1ccc(-c2ccc(Cl)c3c(NS(C)(=O)=O)nn(CC(F)(F)F)c23)c([C@H](Cc2cc(F)cc(F)c2)NC(=O)Cn2nc(C(F)(F)F)c3c2C(F)(F)[C@@H]2C[C@H]32)n1)S(C)(=O)=O,Human immunodeficiency virus 1,"viral replication, inhibitor",,,EC50,0.00019 µM
CCOC(=O)c1c(NCCCN)c2c([nH]c1=O)CCC2,Human immunodeficiency virus 1,"viral replication, inhibitor",IIIB,72 h,EC50,> 100 µM
